One block for each compound: values may come before it. Calls of active or inactive are those of the source. The calls are words filed in the database; no cut-off is given here.
Tests used:
[1] = Efflux ratio of apparent permeability in human Caco-2 cells at 2 uM incubated for 1 hr; format: ADME, cell-based
Outline: (§1)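 Bidirectional transport across Caco-2 cells in HBSS, pH 7.4, 0.1% final DMSO. Compound was tested at 1 or 2 μM for 1 h at 37 °C, 5% CO2. Apical and basal samples gave apparent permeability A→B and B→A, and the efflux ratio.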

[2] = Stability in simulated intestinal fluid for >24 hrs; format: physicochemical; conditions: simulated gi fluid
Outline: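 Stability tested in simulated gastric fluid containing pepsin and simulated intestinal fluid containing pancreatin.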

[3] = Apparent permeability across apical to basal side in human Caco-2 cells at 2 uM incubated for 1 hr; format: ADME, cell-based; outline: as §1
[4] = Half life in C57BL/6J mouse at 1 mg/kg, iv by LC-MS/MS analysis; format: ADME, organism-based; conditions: in vivo
Outline: (§2)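 Single dose to fasted male C57BL6 mice, Sprague-Dawley rats, beagle dogs and cynomolgus monkeys, either IV at 1 mg/kg or PO as a solution at 5 mg/kg, in 80% PEG 400 in water. Plasma concentrations were measured by LC-MS/MS. PK parameters come from noncompartmental analysis using nominal doses and nominal sampling times.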

[5] = Toxicity in C57BL/6 mouse infected with AAV-Hepatitis B virus assessed as change in ALT level at 15 mg/kg, po bid for 56 days followed by induction of compound washout period for 14 days; format: organism-based; conditions: in vivo, 1680 h, time 70 day
[6] = AUC (infinity) in C57BL/6J mouse at 1 mg/kg, iv by LC-MS/MS analysis; format: ADME, organism-based; conditions: in vivo; outline: as §2
[7] = AUC (infinity) in Cynomolgous monkey at 1 mg/kg, iv by LC-MS/MS analysis; format: ADME, organism-based, Macaca fascicularis; conditions: cynomolgus monkey, in vivo; outline: as §2
[8] = Half life in Sprague-Dawley rat at 1 mg/kg, iv by LC-MS/MS analysis; format: ADME, organism-based; conditions: in vivo; outline: as §2
[9] = Toxicity in C57BL/6 mouse infected with AAV-Hepatitis B virus assessed as change in body weight at 15 to 50 mg/kg, po qd for 56 days followed by induction of compound washout period for 14 days; format: organism-based; conditions: in vivo, 1680 h, dose 15-50 mg/kg, time 70 day
[10] = test system: Mus musculus; experiment: Effect on HBsAg level in C57BL/6 mouse infected with AAV-Hepatitis B virus at 15 mg/kg, po bid for 56 days followed by induction of compound washout period for 14 days; format: functional, organism-based; conditions: time 70.0 day
[11] = Oral bioavailability in C57BL/6J mouse at 5 mg/kg by LC-MS/MS analysis; format: ADME, organism-based; conditions: in vivo
Outline: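 Fasted male C57BL6 mice, Sprague–Dawley rats, beagle dogs, cynomolgus monkeys; single IV dose 1 mg/kg or PO solution 5 mg/kg in 80% PEG 400 in water; plasma concentrations measured, noncompartmental analysis with nominal doses and times; F from PO vs IV AUC.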

[12] = Plasma protein binding in Cynomolgous monkey at 1 uM incubated for 4 to 24 hrs by equilibrium dialysis method; format: ADME, cell-free, Macaca fascicularis; conditions: cynomolgus monkey, time 4-24 hrs, read-out: PPB (converted)
Outline: (§3)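 Rapid equilibrium dialysis in mouse, rat, dog, monkey or human plasma for 4 or 24 h; test concentrations 1, […].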

[13] = Plasma protein binding in mouse at 1 uM incubated for 4 to 24 hrs by equilibrium dialysis method; format: ADME, cell-free; conditions: time 4-24 hrs, read-out: PPB (converted); outline: as §3
[14] = AUC (infinity) in Beagle dog at 1 mg/kg, iv by LC-MS/MS analysis; format: ADME, organism-based, Canis lupus familiaris; conditions: in vivo; outline: as §2
[15] = Half life in Beagle dog at 1 mg/kg, iv by LC-MS/MS analysis; format: ADME, organism-based, Canis lupus familiaris; conditions: in vivo; outline: as §2
[16] = target: Bile salt export pump (Homo sapiens, UniProt O95342); experiment: Inhibition of BSEP (unknown origin) transfected in HEK293 cells; format: cell-based
[17] = target: T1, Cytochrome P450 2B6 (Homo sapiens, UniProt P20813); experiment: Induction of CYP2B6 (unknown origin) in human hepatocytes upto 30 uM; format: ADME, cell-based, Hepatocyte
T1 sequence (P20813 whole entry): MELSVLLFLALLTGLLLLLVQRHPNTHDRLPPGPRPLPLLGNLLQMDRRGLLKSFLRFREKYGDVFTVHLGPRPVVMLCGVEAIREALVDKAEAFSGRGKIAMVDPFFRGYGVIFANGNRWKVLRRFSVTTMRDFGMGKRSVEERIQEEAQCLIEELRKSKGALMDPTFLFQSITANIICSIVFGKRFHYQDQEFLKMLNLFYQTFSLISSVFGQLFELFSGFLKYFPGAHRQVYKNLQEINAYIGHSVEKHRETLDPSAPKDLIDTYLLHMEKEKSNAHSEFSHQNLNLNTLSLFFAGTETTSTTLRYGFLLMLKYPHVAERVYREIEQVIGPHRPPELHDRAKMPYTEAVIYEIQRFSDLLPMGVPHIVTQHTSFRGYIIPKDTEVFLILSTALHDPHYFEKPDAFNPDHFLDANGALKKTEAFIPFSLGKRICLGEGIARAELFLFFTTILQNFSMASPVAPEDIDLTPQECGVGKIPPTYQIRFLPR

[18] = Effect on mitochondrial biogenesis in human HepG2 cells upto 10 uM; format: toxicity, cell-based; conditions: hepg2, 10 µM
[19] = Cmax in Beagle dog at 5 mg/kg, po by LC-MS/MS analysis; format: ADME, organism-based, Canis lupus familiaris; conditions: in vivo; outline: as §2
[20] = Volume of distribution at steady state in C57BL/6J mouse at 1 mg/kg, iv by LC-MS/MS analysis; format: ADME, organism-based; conditions: in vivo, read-out: Vdss
Outline: (§4)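 Fasted males (C57BL6 mice, Sprague−Dawley rats, beagle dogs, cynomolgus monkeys) given a single IV dose of 1 mg/kg in 80% PEG 400 in water. Plasma concentrations measured by LC-MS/MS. Vss derived by noncompartmental analysis using nominal dose and nominal sampling times.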

[21] = Metabolic stability in human assessed as half life at 1 uM incubated upto 180 mins
[22] = target: Multidrug and toxin extrusion protein 2 (Homo sapiens, UniProt Q86VL8); experiment: Inhibition of MATE2 (unknown origin) transfected in HEK293 cells; format: cell-based
[23] = test system: Nav1.5; experiment: Inhibition of Nav1.5 (unknown origin) expressed in mammalian cells at 10 uM by automated patch-clamp method; format: toxicity, cell-based, Homo sapiens; conditions: mammalian cells expressing Nav1.5
Outline: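 Currents of hERG, Nav1.5 or Cav1.2 channels expressed in mammalian cells recorded by automated patch clamp (QPatch 48) at room temperature.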

[24] = Ratio of drug concentration in blood to plasma in dog at 5 uM incubated for 60 mins; format: ADME, cell-free, Canis lupus familiaris
Outline: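 Compound at 5 μM in whole blood of each species, 37 ± 1 °C for 60 min; blood-to-plasma ratio and red blood cell partitioning determined.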

[25] = target: Organic anion transporter 3 (Homo sapiens, UniProt Q8TCC7); experiment: Inhibition of OAT3 (unknown origin) transfected in HEK293 cells; format: cell-based
Outline: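 HEK-293 cells transfected with the uptake transporter; uptake of known probe substrates measured with test compound at eight concentrations (0.0229–50.0 μM or 0.0457–100 μM); inhibition at each concentration used to calculate IC50.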

[26] = Volume of distribution at steady state in Sprague-Dawley rat at 1 mg/kg, iv by LC-MS/MS analysis; format: ADME, organism-based; conditions: in vivo, read-out: Vdss; outline: as §4
[27] = AUC (infinity) in Sprague-Dawley rat at 1 mg/kg, iv by LC-MS/MS analysis; format: ADME, organism-based; conditions: in vivo; outline: as §2

Organic anion transporter 3, sequence (Q8TCC7 whole entry): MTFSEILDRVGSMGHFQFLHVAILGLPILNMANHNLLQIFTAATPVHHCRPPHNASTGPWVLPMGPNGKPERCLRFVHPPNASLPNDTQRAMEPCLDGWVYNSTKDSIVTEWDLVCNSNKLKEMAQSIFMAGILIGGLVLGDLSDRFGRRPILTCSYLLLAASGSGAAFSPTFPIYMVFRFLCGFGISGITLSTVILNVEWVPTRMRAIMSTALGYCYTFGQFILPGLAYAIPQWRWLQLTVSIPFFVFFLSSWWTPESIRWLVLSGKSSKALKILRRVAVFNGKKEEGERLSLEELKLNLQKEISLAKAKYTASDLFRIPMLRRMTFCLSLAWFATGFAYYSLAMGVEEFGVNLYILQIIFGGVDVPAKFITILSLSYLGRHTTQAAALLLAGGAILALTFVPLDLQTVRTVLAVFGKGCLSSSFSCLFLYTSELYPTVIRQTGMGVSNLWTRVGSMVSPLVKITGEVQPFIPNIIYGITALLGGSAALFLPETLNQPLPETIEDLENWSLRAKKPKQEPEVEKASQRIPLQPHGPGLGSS
Bile salt export pump, sequence (O95342 whole entry): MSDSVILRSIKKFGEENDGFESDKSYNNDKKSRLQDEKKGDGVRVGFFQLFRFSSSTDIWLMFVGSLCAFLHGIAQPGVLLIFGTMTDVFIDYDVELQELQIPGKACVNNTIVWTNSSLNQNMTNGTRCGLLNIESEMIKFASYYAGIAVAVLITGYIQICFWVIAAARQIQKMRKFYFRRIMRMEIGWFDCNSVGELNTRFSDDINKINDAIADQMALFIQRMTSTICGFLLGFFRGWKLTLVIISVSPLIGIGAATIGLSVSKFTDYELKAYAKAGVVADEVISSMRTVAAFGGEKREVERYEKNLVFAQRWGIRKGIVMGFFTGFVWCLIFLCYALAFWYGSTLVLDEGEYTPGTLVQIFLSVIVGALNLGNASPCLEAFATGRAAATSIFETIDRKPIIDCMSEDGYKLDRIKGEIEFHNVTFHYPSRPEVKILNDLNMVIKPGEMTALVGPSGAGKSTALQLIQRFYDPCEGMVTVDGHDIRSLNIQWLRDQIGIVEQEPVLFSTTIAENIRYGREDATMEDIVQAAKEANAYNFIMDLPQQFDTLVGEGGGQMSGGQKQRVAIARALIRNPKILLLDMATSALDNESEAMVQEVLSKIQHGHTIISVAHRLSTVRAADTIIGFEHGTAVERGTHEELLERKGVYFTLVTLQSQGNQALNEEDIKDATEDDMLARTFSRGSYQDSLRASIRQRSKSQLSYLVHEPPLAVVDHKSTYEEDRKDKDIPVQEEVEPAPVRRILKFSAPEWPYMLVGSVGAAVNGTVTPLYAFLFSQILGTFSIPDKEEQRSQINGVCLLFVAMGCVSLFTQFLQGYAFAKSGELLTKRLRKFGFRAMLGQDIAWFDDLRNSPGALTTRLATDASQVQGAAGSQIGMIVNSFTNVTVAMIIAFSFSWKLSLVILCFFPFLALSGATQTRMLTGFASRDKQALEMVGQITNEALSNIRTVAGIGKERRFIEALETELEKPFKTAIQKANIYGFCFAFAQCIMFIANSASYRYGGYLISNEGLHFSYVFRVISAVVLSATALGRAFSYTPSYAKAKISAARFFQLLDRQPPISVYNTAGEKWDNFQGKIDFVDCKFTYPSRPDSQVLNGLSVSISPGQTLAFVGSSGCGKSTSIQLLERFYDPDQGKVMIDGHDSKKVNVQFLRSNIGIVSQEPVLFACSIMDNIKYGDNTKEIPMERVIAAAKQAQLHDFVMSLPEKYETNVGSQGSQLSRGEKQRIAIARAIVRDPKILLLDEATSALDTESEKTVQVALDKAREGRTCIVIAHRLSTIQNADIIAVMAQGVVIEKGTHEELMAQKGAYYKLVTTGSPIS
Multidrug and toxin extrusion protein 2, sequence (Q86VL8 whole entry): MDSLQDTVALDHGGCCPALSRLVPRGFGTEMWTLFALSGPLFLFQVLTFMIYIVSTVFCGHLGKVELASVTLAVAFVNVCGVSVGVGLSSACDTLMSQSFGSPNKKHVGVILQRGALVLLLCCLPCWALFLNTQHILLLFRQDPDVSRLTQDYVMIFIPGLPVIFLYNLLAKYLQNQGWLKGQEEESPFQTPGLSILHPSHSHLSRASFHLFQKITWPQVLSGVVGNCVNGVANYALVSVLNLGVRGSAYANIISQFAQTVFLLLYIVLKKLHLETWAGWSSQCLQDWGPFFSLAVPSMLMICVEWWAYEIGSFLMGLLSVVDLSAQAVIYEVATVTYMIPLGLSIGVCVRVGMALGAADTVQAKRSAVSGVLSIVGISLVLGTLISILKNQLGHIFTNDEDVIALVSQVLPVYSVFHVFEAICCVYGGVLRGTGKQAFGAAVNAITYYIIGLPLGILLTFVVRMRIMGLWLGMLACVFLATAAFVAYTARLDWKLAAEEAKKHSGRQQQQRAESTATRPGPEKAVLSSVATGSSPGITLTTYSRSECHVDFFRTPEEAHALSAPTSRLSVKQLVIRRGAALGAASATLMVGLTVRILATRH

efflux ratio at 1 h, 2 µM [1]: 1.9
Stability [2]: Stable
Papp A→B at 1 h, 2 µM [3]: 4.6 ×10⁻⁶ cm/s
Structure (SMILES): C#CC1(N(COP(=O)([O-])[O-])C(=O)C(=O)c2c(C)c(C(=O)Nc3ccc(F)c(C#N)c3)n(C)c2C)COC1.[Na+].[Na+]

Structure (SMILES): C#CC1(NC(=O)C(=O)c2c(C)c(C(=O)Nc3ccc(F)c(C#N)c3)n(C)c2C)COC1
half-life [4]: 1.37 h
Activity [5]: Non-toxic
AUC(0-inf) [6]: 1390 ng·h/mL
AUC(0-inf) [7]: 2240 ng·h/mL
half-life [8]: 1.64 h
Activity [9]: Non-toxic
Activity [10]: inactive
bioavailability [11]: 115%
fraction unbound at 1 µM [12]: 0.284
fraction unbound at 1 µM [13]: 0.354
AUC(0-inf) [14]: 8520 ng·h/mL
half-life [15]: 6.38 h
IC50 [16]: > 11.8 µM
Activity [17]: Not_active
Activity [18]: Non-toxic
Cmax [19]: 1900 ng/mL
Vd [20]: 1 L/kg
half-life at 1 µM [21]: > 6 h
IC50 [22]: > 11.8 µM
IC50 [23]: > 10 µM
blood plasma ratio at 1 h, 5 µM [24]: 0.82
IC50 [25]: > 11.8 µM
Vd [26]: 0.5 L/kg
AUC(0-inf) [27]: 2780 ng·h/mL
